Assay results as given in ChEMBL document CHEMBL5724801, “EUbOPEN Chemogenomics Library - Multiplex” (2024).
“And” between values parts separate entries of the source, which are not always exact repeats. Equal entries are not always repeated.

Tested on: U2OS
Test: Multiplex assay against U2OS
Format: toxicity, cell-based
Conditions: human
How it was run: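 Hoechst33342, BioTracker Green Microtubule Cytoskeleton Dye, MitoTracker Red and Annexin V Alexa Fluor 680 were added to live cells at seeding, and imaging on a CQ1 microscope at 37°C and 5% CO2 followed compound addition. Gating by CellPathfinder machine learning separated cells into Hoechst high-intensity objects or normal cells, then normal cells into healthy, pyknosed or fragmented nuclei, then pyknosed cells into mitotic or apoptotic. Per cents of healthy-nucleus cells are reported for the tubulin, mitochondrial-mass and membrane-permeability phenotypes.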

[1] = 12 h, 1 µM, compound concentration 1 uM
[2] = 12 h, 10 µM, compound concentration 10 uM
[3] = 24 h, 1 µM, compound concentration 1 uM
[4] = 24 h, 10 µM, compound concentration 10 uM
[5] = 48 h, 1 µM, compound concentration 1 uM
[6] = 48 h, 10 µM, compound concentration 10 uM

CN(C)C(=O)Cn1cc(-c2ccc(-c3nnc4ccccn34)cc2)cn1
Population Apoptotic (%) [1]: 90%
Population Fragmented Nuclei (%) [1]: 25% and 22%
Population Healthy Nuclei (%) [1]: 66% and 68%
Population Hoechst High Intensity Objects (%) [1]: 1% and 0%
Population Membrane Permeable-Phenotype (%) [1]: 6% and 3%
Population Mitochondria Different-Phenotype (%) [1]: 1% and 6%
Population Mitotic Cells (%) [1]: 9%
Population Normal (%) [1]: 98% and 99%
Population Pyknosed Nuclei (%) [1]: 8% and 9%
Population Tubulin-Different-Phenotype (%) [1]: 3% and 4%
Total Cell Count [1]: 251 and 123
Population Apoptotic (%) [2]: 95% and 90%
Population Fragmented Nuclei (%) [2]: 26% and 11%
Population Healthy Nuclei (%) [2]: 65% and 81%
Population Hoechst High Intensity Objects (%) [2]: 1%
Population Membrane Permeable-Phenotype (%) [2]: 4%
Population Mitochondria Different-Phenotype (%) [2]: 1% and 0%
Population Mitotic Cells (%) [2]: 4% and 10%
Population Normal (%) [2]: 98%
Population Pyknosed Nuclei (%) [2]: 7%
Population Tubulin-Different-Phenotype (%) [2]: 3%
Total Cell Count [2]: 298 and 140
Population Apoptotic (%) [3]: 94% and 100%
Population Fragmented Nuclei (%) [3]: 22% and 17%
Population Healthy Nuclei (%) [3]: 71% and 74%
Population Hoechst High Intensity Objects (%) [3]: 0%
Population Membrane Permeable-Phenotype (%) [3]: 4% and 7%
Population Mitochondria Different-Phenotype (%) [3]: 2% and 7%
Population Mitotic Cells (%) [3]: 5% and 0%
Population Normal (%) [3]: 99% and 100%
Population Pyknosed Nuclei (%) [3]: 5% and 8%
Population Tubulin-Different-Phenotype (%) [3]: 1% and 4%
Total Cell Count [3]: 315 and 131
Population Apoptotic (%) [4]: 86% and 87%
Population Fragmented Nuclei (%) [4]: 22% and 10%
Population Healthy Nuclei (%) [4]: 66% and 85%
Population Hoechst High Intensity Objects (%) [4]: 2% and 1%
Population Membrane Permeable-Phenotype (%) [4]: 4% and 7%
Population Mitochondria Different-Phenotype (%) [4]: 1%
Population Mitotic Cells (%) [4]: 13% and 12%
Population Normal (%) [4]: 97% and 98%
Population Pyknosed Nuclei (%) [4]: 11% and 4%
Population Tubulin-Different-Phenotype (%) [4]: 2% and 3%
Total Cell Count [4]: 333 and 180
Population Apoptotic (%) [5]: 87% and 93%
Population Fragmented Nuclei (%) [5]: 16% and 11%
Population Healthy Nuclei (%) [5]: 75% and 67%
Population Hoechst High Intensity Objects (%) [5]: 2%
Population Membrane Permeable-Phenotype (%) [5]: 4% and 7%
Population Mitochondria Different-Phenotype (%) [5]: 2% and 3%
Population Mitotic Cells (%) [5]: 12% and 6%
Population Normal (%) [5]: 97%
Population Pyknosed Nuclei (%) [5]: 7% and 20%
Population Tubulin-Different-Phenotype (%) [5]: 1% and 3%
Total Cell Count [5]: 426 and 158
Population Apoptotic (%) [6]: 95% and 85%
Population Fragmented Nuclei (%) [6]: 21% and 8%
Population Healthy Nuclei (%) [6]: 67% and 81%
Population Hoechst High Intensity Objects (%) [6]: 3% and 2%
Population Membrane Permeable-Phenotype (%) [6]: 8% and 6%
Population Mitochondria Different-Phenotype (%) [6]: 4% and 2%
Population Mitotic Cells (%) [6]: 4% and 14%
Population Normal (%) [6]: 96% and 97%
Population Pyknosed Nuclei (%) [6]: 11% and 9%
Population Tubulin-Different-Phenotype (%) [6]: 4% and 2%
Total Cell Count [6]: 418 and 284

COc1ccccc1N1CCN(CCCCNC(=O)c2ccc3ccccc3c2)CC1.Cl
Population Apoptotic (%) [1]: 68% and 42%
Population Fragmented Nuclei (%) [1]: 18% and 17%
Population Healthy Nuclei (%) [1]: 69% and 75%
Population Mitochondria Different-Phenotype (%) [1]: 8% and 15%
Population Mitotic Cells (%) [1]: 31% and 57%
Population Normal (%) [1]: 95% and 97%
Total Cell Count [1]: 243 and 99
Population Apoptotic (%) [2]: 78% and 65%
Population Fragmented Nuclei (%) [2]: 30% and 17%
Population Healthy Nuclei (%) [2]: 39% and 51%
Population Mitochondria Different-Phenotype (%) [2]: 80% and 94%
Population Mitotic Cells (%) [2]: 21% and 34%
Population Normal (%) [2]: 91% and 93%
Population Pyknosed Nuclei (%) [2]: 30%
Total Cell Count [2]: 222 and 111
Population Apoptotic (%) [3]: 78% and 80%
Population Fragmented Nuclei (%) [3]: 18% and 21%
Population Healthy Nuclei (%) [3]: 68%
Population Mitochondria Different-Phenotype (%) [3]: 9% and 11%
Population Mitotic Cells (%) [3]: 21% and 20%
Population Normal (%) [3]: 96% and 98%
Population Pyknosed Nuclei (%) [3]: 9%
Total Cell Count [3]: 262 and 103
Population Apoptotic (%) [4]: 90% and 100%
Population Fragmented Nuclei (%) [4]: 35% and 19%
Population Healthy Nuclei (%) [4]: 32% and 61%
Population Mitochondria Different-Phenotype (%) [4]: 78% and 93%
Population Mitotic Cells (%) [4]: 10% and 0%
Population Normal (%) [4]: 93%
Population Pyknosed Nuclei (%) [4]: 31%
Total Cell Count [4]: 234 and 125
Population Apoptotic (%) [5]: 72% and 88%
Population Fragmented Nuclei (%) [5]: 19% and 17%
Population Healthy Nuclei (%) [5]: 71% and 64%
Population Mitochondria Different-Phenotype (%) [5]: 3%
Population Mitotic Cells (%) [5]: 27% and 12%
Population Normal (%) [5]: 95% and 96%
Population Pyknosed Nuclei (%) [5]: 9%
Total Cell Count [5]: 362 and 144
Population Apoptotic (%) [6]: 93% and 86%
Population Fragmented Nuclei (%) [6]: 38% and 23%
Population Healthy Nuclei (%) [6]: 27% and 37%
Population Mitochondria Different-Phenotype (%) [6]: 69% and 77%
Population Mitotic Cells (%) [6]: 6% and 13%
Population Normal (%) [6]: 91% and 87%
Population Pyknosed Nuclei (%) [6]: 34% and 39%
Total Cell Count [6]: 256 and 111
